Starred links: 1 amine or outer side, 2 acyl side, 3 side chain; linkers in the order of their positions; H or OH if unused. Non-standard residues stand in square brackets, D forms with d. Residues, ends and D or L forms follow the SMILES beside them. ξ: configuration not given here. X1 = C[C@H]1CCN([*:1])[C@@H]1C(=O)[*:2]; X2 = CC1CCN([*:1])[C@@H]1C(=O)[*:2]; Hica(2S) = CC(C)C[C@H](O)C(=O)O; ξLac(3-iPr) = CC(C)CC(O)C(=O)O; NMeV = CN[C@H](C(=O)O)C(C)C; βAla = NCCC(=O)O
How the values were obtained:
[1] = Cytotoxicity against human neutrophils by LDH release assay; format: cell-based; settings: neutrophil
[2] = Antiinflammatory activity in human neutrophils assessed as inhibition of FMLP-induced superoxide anion production treated 5 mins before FMLP addition measured after 10 mins; format: functional, cell-based; settings: Neutrophil
In short: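 Neutrophils from healthy adult donors' venous blood (dextran sedimentation, Ficoll centrifugation), with 0.5 mg/mL ferricytochrome c and 1 mM Ca²⁺, equilibrated 37 °C 2 min, compound 5 min, cytochalasin B (1 μg/mL) 3 min, then FMLP 100 nM for 10 min. SOD-inhibitable (100 U/mL) ferricytochrome c reduction read continuously at 550 nm; IC50 as 50% inhibition concentration.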

[3] = Antiinflammatory activity in human neutrophils assessed as inhibition of FMLP-induced elastase release treated 5 mins before FMLP addition; format: functional, cell-based; settings: Neutrophil
In short: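 Neutrophils (6 × 10⁵/mL) with MeO-Suc-Ala-Ala-Pro-Val-p-nitroanilide substrate (100 μM), equilibrated 37 °C 2 min, compound 5 min, then activated with FMLP (100 nM)/cytochalasin B (0.5 μg/mL). Absorbance at 405 nm monitored continuously; results as percentage of initial elastase rate; IC50 as concentration giving 50% inhibition.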

Compound: CC(C)C[C@@H]1OC(=O)CCNC(=O)[C@H](C(C)C)N(C)C(=O)[C@H](C(C)C)NC(=O)[C@H](Cc2ccccc2)NC(=O)[C@@H]2CCCN2C1=O (cyclo(FV[NMeV][βAla][Hica(2S)]P))
- Activity [1]: Non-toxic
- IC50 [2]: 10 µM

Compound: CC(C)CC1OC(=O)CCNC(=O)[C@H](C(C)C)N(C)C(=O)[C@H](C(C)C)N(C)C(=O)[C@H](Cc2ccccc2)NC(=O)[C@@H]2CCCN2C1=O (stereo not given in full) [ISARIDIN E] (cyclo(F[NMeV][NMeV][βAla][ξLac(3-iPr)]P))
- Activity [1]: Non-toxic
- IC50 [3]: 12.8 µM
- IC50 [2]: 12.2 µM

Compound: CC[C@H](C)[C@@H]1NC(=O)[C@@H]2[C@@H](C)CCN2C(=O)[C@@H](CC(C)C)OC(=O)CCNC(=O)[C@H](C)N(C)C(=O)[C@H](C(C)C)N(C)C1=O [ROSEOCARDIN]
- Activity [1]: Non-toxic
- IC50 [3]: 15.1 µM

Compound: CC(C)C[C@@H]1OC(=O)CCNC(=O)[C@H](C(C)C)N(C)C(=O)[C@H](C(C)C)NC(=O)[C@H](Cc2ccccc2)NC(=O)[C@@H]2[C@@H](C)CCN2C1=O (cyclo(FV[NMeV][βAla][Hica(2S)][X1]))
- Activity [1]: Non-toxic
- IC50 [3]: 10 µM
- IC50 [2]: 10.9 µM

Compound: O=c1c(-c2ccc(O)cc2)coc2cc(O)cc(O)c12 [GENISTEIN]
- IC50 [3]: 6.72 µM
- IC50 [2]: 0.69 µM

Compound: CC(C)CC1OC(=O)CCNC(=O)[C@H](C(C)C)N(C)C(=O)[C@H](C(C)C)N(C)C(=O)[C@H](Cc2ccccc2)NC(=O)[C@@H]2C(C)CCN2C1=O (stereo not given in full) [ISARIDIN C2] (cyclo(F[NMeV][NMeV][βAla][ξLac(3-iPr)][X2]))
- Activity [1]: Non-toxic
- IC50 [3]: 12.1 µM
- IC50 [2]: 10.1 µM
